Assay results reported in paper PMC2859091 (Journal of natural products, 2010).

Columns and labels:
[1] = test system: PANC-1 pancreatic carcinoma; test: Cytotoxicity; format: cell-based, human
Outline: (§1)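 Test compound assessed for effect on proliferation of human PANC-1 pancreatic carcinoma and DLD-1 colorectal adenocarcinoma cells, both lines obtained from ATCC. The procedure follows a previously described protocol. Each sample was assayed at least three times to derive the final value.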

[2] = test system: Pseudomonas aeruginosa (ATCC 27853); test: Antimicrobial assay, P. aeruginosa; format: cell-based; details: at the concentrations tested
[3] = test system: DLD-1 human colorectal adenocarcinoma; test: Cytotoxicity; format: cell-based
Outline: as §1

[4] = test system: Candida albicans (ATCC 44506); test: Antimicrobial assay, C. albicans; format: cell-based; details: at the concentrations tested
MCL-1 binding to Bak = MCL-1 binding to Bak (Homo sapiens, UniProt Q07820); test: MCL-1 assay
Chain of MCL-1 binding to Bak (Q07820 whole entry): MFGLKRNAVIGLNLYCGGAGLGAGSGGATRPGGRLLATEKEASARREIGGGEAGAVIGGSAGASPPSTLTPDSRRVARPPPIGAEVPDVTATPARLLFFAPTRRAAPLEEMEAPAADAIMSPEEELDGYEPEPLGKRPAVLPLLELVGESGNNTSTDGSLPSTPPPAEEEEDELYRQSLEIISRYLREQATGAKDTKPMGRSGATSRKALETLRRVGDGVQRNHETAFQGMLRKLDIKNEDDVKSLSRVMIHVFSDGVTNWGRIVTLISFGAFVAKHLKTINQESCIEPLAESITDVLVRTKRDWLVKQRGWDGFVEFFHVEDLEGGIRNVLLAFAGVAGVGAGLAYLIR

[5] = test system: NCI/ADR-Res (multi drug resistant ovarian cancer cell line); test: Cytotoxicity; format: cell-based, human; details: at a concentration of 5.2 µM

Row | Structure (SMILES) | inhibitory activity against PANC-1 ([1]; at a concentration of 6.4 µM) | activity against Pseudomonas aeruginosa [2] | inhibitory activity against DLD-1 ([3]; at a concentration of 6.4 µM) | activity against Candida albicans [4] | inhibitory activity against PANC-1 ([1]; at a concentration of 5.2 µM) | inhibition of MCL-1 binding to Bak (in words) (MCL-1 binding to Bak) | inhibitory activity against DLD-1 ([3]; at a concentration of 5.2 µM) | inhibitory activity against NCI/ADR-Res [5]
1 | CCC[C@@H](O)Cc1c(Br)c(O)c2c(=O)c3c(O)cc(O)c4c5c(O)cc(O)c6c(=O)c7c(O)c(Br)c(C[C@H](C)O)c8c1c2c(c34)c(c65)c78 [Gymnochrome E, 1,6,8,10,11,13-hexahydroxy-2,5-dibromo-3-(2-hydroxypropyl)-4-(2-hydroxypentyl)-phenanthroperylene-7,14-quinone] | did not show significant inhibitory activity | did not show activity | did not show significant inhibitory activity | did not show activity |  |  |  | 
2 | CCC[C@@H](O)Cc1c(Br)c(O)c2c(=O)c3c(O)c(Br)c(O)c4c5c(O)c(Br)c(O)c6c(=O)c7c(O)c(Br)c(C[C@H](O)CCC)c8c1c2c(c34)c(c65)c78 [Gymnochrome F, 1,6,8,10,11,13-hexahydroxy-2,5,9,12-tetrabromo-3,4-(2-hydroxypentyl)-phenanthroperylene-7,14-quinone] |  | did not show activity |  | did not show activity | did not show significant inhibitory activity | moderate inhibitor | did not show significant inhibitory activity | did not show significant inhibitory activity
